The text below walks through data of ChEMBL document CHEMBL1140702, “New celecoxib derivatives as anti-inflammatory agents” (J Med Chem, 2008).

A value given as a limit tells only on which side of the number the result lay.

Experiment [1] has as its system Rattus norvegicus. Nature of the experiment: Antiinflammatory activity in Wistar rat assessed as inhibition of carrageenan-induced paw edema at 10 mg/kg, po after 4 hrs relative to celecoxib. It is filed as functional. The following applies: for inhibition in vivo at 10 mg/kg: Rattus norvegicus, Wistar, po, 4 h. In outline: (§1)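 Male Wistar rats (140–150 g; n = 6–12/group) given 50 µL of 1% carrageenan subcutaneously into the right hind paw subplantar region. Oral test doses. Edema is the pre- versus post-treatment volume difference (mL), read by water-displacement plethysmometer.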

Experiment [2] concerns Rattus norvegicus. As to the kind of experiment: Antiinflammatory activity in Wistar rat assessed as inhibition of carrageenan-induced paw edema at 10 mg/kg, po after 6 hrs relative to celecoxib. It counts as functional. The conditions noted are these: for inhibition in vivo at 10 mg/kg: Rattus norvegicus, Wistar, po, 6 h. In outline:
as §1
In general terms: In the carrageenan paw model, swelling and tenderness develop within hours.

The subject of experiment [3] is Rattus norvegicus. Nature of the experiment: Antiinflammatory activity in Wistar rat assessed as inhibition of carrageenan-induced paw edema at 10 mg/kg, po after 7 hrs relative to celecoxib. It is filed as functional. The conditions noted are these: for inhibition in vivo at 10 mg/kg: Rattus norvegicus, Wistar, po, 7 h. In outline:
as §1

The test system of experiment [4] is Rattus norvegicus. As to the kind of experiment: Antiinflammatory activity in Wistar rat assessed as inhibition of carrageenan-induced paw edema after 4 hrs. It counts as functional.
Experiment [5] has as its system Rattus norvegicus. As to the kind of experiment: Analgesic activity in acute model Wistar rat assessed as reversal of carrageenan-induced hind paw edema at 10 mg/kg, po after 60 mins by mechanical hyperalgesia test relative to celecoxib. It is filed as functional. A digest of the protocol:
(§2)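 Randall-Selitto test: male Wistar rats (140–190 g; n = 8–12/group), carrageenan injected subcutaneously in the subplantar right hind paw. Basal paw-withdrawal pressure threshold (g) measured before carrageenan, then after oral dosing at 30, 60, 120 and 180 min. Maximal threshold reduction develops 2–3 h post-injection. Analgesia expressed as % reversal of hyperalgesia.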

Experiment [6] has as its system Rattus norvegicus. Nature of the experiment: Analgesic activity in acute model Wistar rat assessed as reversal of carrageenan-induced hind paw edema at 10 mg/kg, po after 120 mins by mechanical hyperalgesia test relative to celecoxib. It is filed as functional. In outline:
as §2

In experiment [7] the test system is Rattus norvegicus. As to the kind of experiment: Analgesic activity in acute model Wistar rat assessed as reversal of carrageenan-induced hind paw edema at 10 mg/kg, po after 180 mins by mechanical hyperalgesia test relative to celecoxib. It counts as functional. In outline:
as §2

The subject of experiment [8] is Rattus norvegicus. Nature of the experiment: Analgesic activity in acute model Wistar rat assessed as reversal of carrageenan-induced hind paw edema at 30 mg/kg, po after 60 mins by mechanical hyperalgesia test relative to celecoxib. It is filed as functional. A digest of the protocol:
as §2

Experiment [9] deals with Rattus norvegicus. Nature of the experiment: Effect on acetic acid-induced chronic gastric ulcer Wistar rat assessed as area of ulcer at 30 mg/kg, po. It is filed as functional, Stomach. In outline: (§3)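 Chronic ulcer (Okabe method): under ether anesthesia, male Wistar rats (150–170 g) had 0.05 mL 20% acetic acid injected into the submucosa of the anterior glandular stomach wall via laparotomy. Oral dosing with methylcellulose vehicle control. Killed after 12 days. Ulcer area taken as length × width (mm²); body-weight change recorded.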

Experiment [10] has as its system Rattus norvegicus. Nature of the experiment: Inhibition of ethanol-induced gastric mucosal damage in Wistar rat assessed as ulcer index at 30 mg/kg, po. It counts as functional, Gastric mucosa. A digest of the protocol: (§4)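 After 24 h fasting, male Wistar rats (140–160 g; n = 10) received oral 0.5 mL acidified ethanol (98% ethanol in 200 mmol/l HCl), with oral test doses and methylcellulose vehicle. Stomachs removed 1 h later and scored blind on a 0–4 scale. Lesion index = lesion number × severity. % inhibition calculated against control lesion index.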

Experiment [11] deals with Rattus norvegicus. Nature of the experiment: Inhibition of ethanol-induced gastric mucosal damage in Wistar rat assessed as ulcer index at 15 mg/kg, po. It is filed as functional, Gastric mucosa. In outline: as §4
In experiment [12] the test system is Rattus norvegicus. Nature of the experiment: Inhibition of ethanol-induced gastric mucosal damage in Wistar rat assessed as ulcer index at 60 mg/kg, po. It is filed as functional, Gastric mucosa. A digest of the protocol:
as §4

The test system of experiment [13] is Rattus norvegicus. As to the kind of experiment: Analgesic activity in acute model Wistar rat assessed as reversal of carrageenan-induced hind paw edema at 30 mg/kg, po after 120 mins by mechanical hyperalgesia test relative to celecoxib. It is filed as functional. A digest of the protocol: as §2
In experiment [14] the test system is Rattus norvegicus. Nature of the experiment: Analgesic activity in acute model Wistar rat assessed as reversal of carrageenan-induced hind paw edema at 30 mg/kg, po after 180 mins by mechanical hyperalgesia test relative to celecoxib. It counts as functional. A digest of the protocol: as §2
Experiment [15] concerns Rattus norvegicus. Nature of the experiment: Analgesic activity in chronic model Wistar rat assessed as reversal of carrageenan-induced hind paw edema at 10 mg/kg, po after 60 mins by mechanical hyperalgesia test relative to celecoxib. It counts as functional. A digest of the protocol:
as §2

Experiment [16] relates to Rattus norvegicus. As to the kind of experiment: Analgesic activity in chronic model Wistar rat assessed as reversal of carrageenan-induced hind paw edema at 10 mg/kg, po after 30 mins by mechanical hyperalgesia test relative to celecoxib. It is filed as functional. In outline: as §2
Experiment [17] concerns Rattus norvegicus. As to the kind of experiment: Analgesic activity in chronic model Wistar rat assessed as reversal of carrageenan-induced hind paw edema at 10 mg/kg, po after 120 mins by mechanical hyperalgesia test relative to celecoxib. It is filed as functional. A digest of the protocol: as §2
Experiment [18] relates to Rattus norvegicus. Nature of the experiment: Analgesic activity in chronic model Wistar rat assessed as reversal of carrageenan-induced hind paw edema at 10 mg/kg, po after 180 mins by mechanical hyperalgesia test relative to celecoxib. It counts as functional. A digest of the protocol: as §2
Experiment [19] has as its system Rattus norvegicus. As to the kind of experiment: Analgesic activity in chronic model Wistar rat assessed as reversal of carrageenan-induced hind paw edema at 30 mg/kg, po after 30 mins by mechanical hyperalgesia test relative to celecoxib. It is filed as functional. A digest of the protocol: as §2
The test system of experiment [20] is Rattus norvegicus. Nature of the experiment: Analgesic activity in chronic model Wistar rat assessed as reversal of carrageenan-induced hind paw edema at 30 mg/kg, po after 60 mins by mechanical hyperalgesia test relative to celecoxib. It counts as functional. In outline: as §2
For experiment [21], the system named is Rattus norvegicus. Nature of the experiment: Analgesic activity in chronic model Wistar rat assessed as reversal of carrageenan-induced hind paw edema at 30 mg/kg, po after 120 mins by mechanical hyperalgesia test relative to celecoxib. It counts as functional. A digest of the protocol: as §2
For experiment [22], the system named is Rattus norvegicus. Nature of the experiment: Analgesic activity in chronic model Wistar rat assessed as reversal of carrageenan-induced hind paw edema at 30 mg/kg, po after 180 mins by mechanical hyperalgesia test relative to celecoxib. It is filed as functional. In outline:
as §2

The test system of experiment [23] is Rattus norvegicus. As to the kind of experiment: Inhibition of ethanol-induced gastric mucosal damage in Wistar rat at 30 mg/kg, po. It counts as functional. The following applies: Gastric mucosa. In outline: as §4
For experiment [24], the system named is Rattus norvegicus. Nature of the experiment: Inhibition of ethanol-induced gastric mucosal damage in Wistar rat at 15 mg/kg, po. It is filed as functional. The following applies: Gastric mucosa. In outline:
as §4

Experiment [25] deals with Rattus norvegicus. Nature of the experiment: Inhibition of ethanol-induced gastric mucosal damage in Wistar rat at 60 mg/kg, po. It is filed as functional. The following applies: Gastric mucosa. A digest of the protocol:
as §4

In experiment [26] the test system is Rattus norvegicus. As to the kind of experiment: Increase in body weight in acetic acid-induced chronic gastric ulcer Wistar rat at 30 mg/kg, po. It counts as functional, Stomach. A digest of the protocol:
as §3

Experiment [27] deals with Rattus norvegicus. As to the kind of experiment: Antiinflammatory activity in Wistar rat assessed as inhibition of carrageenan-induced paw edema.
For experiment [28], the system named is Rattus norvegicus. Nature of the experiment: Effect on acetic acid-induced chronic gastric ulcer Wistar rat assessed as area of ulcer at 2.0 mg/kg, po. It counts as functional, Stomach. In outline: as §3
Experiment [29] deals with Rattus norvegicus. As to the kind of experiment: Increase in body weight in acetic acid-induced chronic gastric ulcer Wistar rat at 2.0 mg/kg, po. It counts as functional, Stomach. In outline: as §3

The inhibition in vivo is the change of the read-out against control, counted positive when it falls. Usually Inhibition stands for the share of the control response that was lost under treatment.

With `Cc1ccc(-c2cc(C(F)(F)F)nn2-c2ccc(S(=O)(=O)NOCCC(=O)[O-])cc2)cc1.[Na+]`, in [1], the inhibition in vivo at 10 mg/kg worked out at 32%. Moreover, the Inhibition in [2] is 33.9%; in [3] it was 24.9%.
Take `Cc1ccc(-c2cc(C(F)(F)F)nn2-c2ccc(S(=O)(=O)NOCC(=O)O)cc2)cc1` [listing 1 of 2 here]: the Inhibition in experiment [1] worked out at 13.1%; in [2], 21.3%; in experiment [3], 17.1%.
Turning to `CCOC(=O)CONS(=O)(=O)c1ccc(-n2nc(C(F)(F)F)cc2-c2ccc(C)cc2)cc1`, the inhibition in vivo at 10 mg/kg in experiment [1] was 13.3%; in experiment [2], 23.1%; in experiment [3], 20.6%.
In the case of `Cc1ccc(-c2cc(C(F)(F)F)nn2-c2ccc(S(=O)(=O)NO[C@@H](C)C(=O)O)cc2)cc1`, the values for the inhibition in vivo at 10 mg/kg in experiment [1], in experiment [2] and in [3] were 0.9%, -9.3% and -6.3%, respectively.
Regarding `Cc1ccc(-c2cc(C(F)(F)F)nn2-c2ccc(S(=O)(=O)NO[C@H](C)C(=O)O)cc2)cc1`, the inhibition in vivo at 10 mg/kg in [1] was 18.4%; in [2], 15.3%; in experiment [3], 6.7%.
In the case of `Cc1ccc(-c2cc(C(F)(F)F)nn2-c2ccc(S(=O)(=O)NOCCC(=O)O)cc2)cc1`, the values for the Inhibition in experiment [1], in experiment [2] and in experiment [3] were 23.6%, 12.8% and 11.9%, respectively.
For the compound `Cc1ccc(-c2cc(C(F)(F)F)nn2-c2ccc(S(=O)(=O)NOCC(=O)O)cc2)cc1` [listing 2 of 2 here], the inhibition in vivo at 10 mg/kg in experiment [1] turned out to be 26%; in experiment [2], 33.2%; in experiment [3], 24.7%.
In the case of `CCOC(=O)C(C)ONS(=O)(=O)c1ccc(-n2nc(C(F)(F)F)cc2-c2ccc(C)cc2)cc1` (racemic), the inhibition in vivo at 10 mg/kg in [1] came out at 23.5%; in experiment [2], 15.7%; in [3], 7.3%.
As to `Cc1ccc(-c2cc(C(F)(F)F)nn2-c2ccc(S(=O)(=O)NOC(C)C(=O)O)cc2)cc1` (racemic; 16), the Inhibition in [1] is reported as 41%; in experiment [2] it was 31.1%; in experiment [3], 17.9%. Further, the values for the ED30 in experiment [4] and in experiment [27] were 5.7 mg/kg and 8.4 mg/kg, respectively. Besides, the Activity in [5] came out at 24%; in [6], 30%; in experiment [7] it was 15%; in [8], 89%; in [9] it was 2.4 mm2; in experiment [13], 59%. Besides, the Activity in experiment [14] is listed as 35%; in experiment [15], 22%; in [16] it was 23%; in experiment [17], 28%; in experiment [18], 20%; in experiment [19] it was 42%. Besides, the Activity in experiment [20] is given as 54%; in experiment [21], 34%; in experiment [22] it was 19%; in experiment [26], 43 g. In addition, the UI in [10] was found to be 35; in experiment [11], 43; in experiment [12], 15.8. In experiment [23], the inhibition in vivo at 30 mg/kg is 43%. Further, the inhibition in vivo at 15 mg/kg in [24] was 35%. Moreover, the inhibition in vivo at 60 mg/kg in [25] was found to be 76%.
For `Cc1ccc(-c2cc(C(F)(F)F)nn2-c2ccc(S(=O)(=O)NOC(C)C(=O)O)cc2)cc1` (racemic; 21), the results for the inhibition in vivo at 10 mg/kg in [1], in experiment [2] and in experiment [3] were 38.4%, 21.8% and 16.2%, respectively.
As for `Cc1ccc(-c2cc(C(F)(F)F)nn2-c2ccc(S(N)(=O)=O)cc2)cc1` [CELECOXIB], the inhibition in vivo at 10 mg/kg came to 24.2% in [1], 18.6% in experiment [2] and 12.3% in experiment [3]. Moreover, the ED30 in [4] is 23 mg/kg; in experiment [27], > 30 mg/kg. For the same compound, the Activity in experiment [5] is 0%; in experiment [6] it was 0%; in experiment [7], 0%; in [8] it was 24%; in [9] it was 8.2 mm2; in experiment [13], 3%. Moreover, the Activity in experiment [14] worked out at 0%; in experiment [15], 17%; in [16], 24%; in [17], 0%; in experiment [18] it was 0%; in experiment [19] it was 54%. The Activity is reported as 34% in [20], 34% in experiment [21], 26% in [22] and 32 g in experiment [26]. For the same compound, the UI in [10] came out at 49.4; in experiment [11], 80.6; in experiment [12], 44.4. For the same compound, in experiment [23], the inhibition in vivo at 30 mg/kg was 19%. Besides, in [24], the inhibition in vivo at 15 mg/kg came to 18%. Moreover, the inhibition in vivo at 60 mg/kg in experiment [25] was 55%.
For `COc1ccc2c(c1)c(CC(=O)O)c(C)n2C(=O)c1ccc(Cl)cc1` [INDOMETHACIN], the Activity in experiment [28] was 39 mm2; in experiment [29], 2 g.
